Experimental data taken from ChEMBL document CHEMBL1122863, “Renin inhibitors. Syntheses of subnanomolar, competitive, transition-state analogue inhibitors containing a novel analogue of statine” (J Med Chem, 1985).
Residues, ends and D or L forms follow the SMILES beside them.

Assays:
Mus musculus = species on record: Mus musculus; assay: The compound was tested for inhibition of mouse submaxillary renin.; format: functional
How it was run: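 Mouse submaxillary gland renin was run like the human kidney renin assay: synthetic tetradecapeptide substrate, fluorometric read-out, pH 7.20 citrate/phosphate, 37 °C. Ki came from a competitive inhibition fit.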

Pepsin A = Pepsin A (Sus scrofa, UniProt P00791); assay: The compound was tested for inhibition of porcine pepsin.
Sequence of Pepsin A (P00791 whole entry): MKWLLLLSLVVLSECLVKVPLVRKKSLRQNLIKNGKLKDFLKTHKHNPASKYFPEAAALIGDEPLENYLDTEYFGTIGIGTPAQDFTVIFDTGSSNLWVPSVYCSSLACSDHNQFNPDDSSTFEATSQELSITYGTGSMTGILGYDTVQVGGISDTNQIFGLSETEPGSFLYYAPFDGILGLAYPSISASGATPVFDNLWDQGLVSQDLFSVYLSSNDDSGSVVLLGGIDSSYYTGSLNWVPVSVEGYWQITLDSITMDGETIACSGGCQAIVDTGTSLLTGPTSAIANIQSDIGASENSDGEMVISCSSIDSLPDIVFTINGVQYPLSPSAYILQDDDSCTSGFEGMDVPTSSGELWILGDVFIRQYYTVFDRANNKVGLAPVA

Rhizopuspepsin = target: T1, Rhizopuspepsin (Rhizopus microsporus var. chinensis, UniProt P06026); assay: Inhibition of rhizopuspepsin
T1 sequence (P06026 whole entry): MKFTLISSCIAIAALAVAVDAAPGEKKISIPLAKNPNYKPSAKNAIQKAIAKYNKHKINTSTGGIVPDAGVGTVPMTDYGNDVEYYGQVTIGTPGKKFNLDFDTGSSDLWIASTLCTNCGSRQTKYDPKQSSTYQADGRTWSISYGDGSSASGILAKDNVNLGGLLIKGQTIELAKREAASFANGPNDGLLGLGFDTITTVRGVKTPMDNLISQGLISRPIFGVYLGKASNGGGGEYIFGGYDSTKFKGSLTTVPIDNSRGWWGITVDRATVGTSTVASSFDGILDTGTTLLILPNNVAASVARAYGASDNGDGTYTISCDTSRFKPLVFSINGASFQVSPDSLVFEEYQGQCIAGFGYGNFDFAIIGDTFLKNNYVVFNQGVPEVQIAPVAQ
How it was run: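 IC50 came from several inhibitor concentrations and was converted to Ki by the Cha equation, assuming competitive inhibition.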

Renin [1] = target: T2, Renin (Homo sapiens, UniProt P00797); assay: Inhibition of human plasma renin; format: cell-free
T2 sequence (P00797 whole entry): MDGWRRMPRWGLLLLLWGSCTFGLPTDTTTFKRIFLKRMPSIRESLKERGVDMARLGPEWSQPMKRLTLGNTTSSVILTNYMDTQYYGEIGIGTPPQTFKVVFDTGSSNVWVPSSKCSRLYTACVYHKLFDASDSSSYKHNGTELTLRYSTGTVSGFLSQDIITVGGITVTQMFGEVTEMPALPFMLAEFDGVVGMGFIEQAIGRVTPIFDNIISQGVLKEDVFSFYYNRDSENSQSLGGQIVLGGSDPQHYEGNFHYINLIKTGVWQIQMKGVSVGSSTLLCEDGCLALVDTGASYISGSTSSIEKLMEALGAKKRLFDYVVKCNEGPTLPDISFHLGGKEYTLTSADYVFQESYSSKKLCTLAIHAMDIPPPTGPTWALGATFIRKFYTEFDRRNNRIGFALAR
How it was run: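 Renin in reconstituted lyophilized human plasma (high- or low-renin lots), acting on endogenous angiotensinogen. Angiotensin I was measured by radioimmunoassay at pH 7.4 phosphate, 37 °C, with 8-hydroxyquinoline or PMSF as angiotensinase inhibitor. Inhibitor stocks were 1.00×10⁻³ M in methanol or acetic acid. IC50 taken from several concentrations bracketing it.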

Renin [2] = target: T2, Renin; assay: Inhibition of human kidney renin
How it was run: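 Fluorometric assay with a synthetic tetradecapeptide substrate, pH 7.20 citrate/phosphate, 37 °C. Ki obtained by fitting to a competitive inhibition equation, sometimes from data pooled across two independent experiments. Reproducible within ±20%.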

Renin (Canis familiaris) = assay: Inhibition of Renin

SMILES | IC50 (Renin [1]) | Ki (Renin [2]) | IC50 (Renin (Canis familiaris)) | Ki (Mus musculus) | Ki (Pepsin A) | Ki (Rhizopuspepsin)
CC(C)CC(=O)N[C@@H](Cc1c[nH]cn1)C(=O)N1CCC[C@H]1C(=O)N[C@@H](Cc1ccccc1)C(=O)N[C@@H](Cc1c[nH]cn1)C(=O)N[C@@H](CC(C)C)[C@@H](O)CC(=O)N[C@@H](CC(C)C)C(=O)N[C@@H](Cc1ccccc1)C(N)=O (HELM PEPTIDE1{[CC(C)CC(=O)[*:2]].H.P.F.H.[CC(C)C[C@H](N[*:1])[C@@H](O)CC(=O)[*:2]].L.F.[am]}$$$$V2.0) | – | – | – | 14 nM | 27 nM | 200 nM
CC(C)C[C@H](NC(=O)C[C@H](O)[C@H](Cc1ccccc1)NC(=O)[C@H](Cc1c[nH]cn1)NC(=O)COc1ccccc1)C(=O)N[C@@H](Cc1ccccc1)C(N)=O | > 1000 nM | 580 nM | > 1000 nM | – | – | –
CC(C)C[C@H](NC(=O)C[C@H](O)[C@H](CC(C)C)NC(=O)[C@H](Cc1c[nH]cn1)NC(=O)COc1ccccc1)C(=O)N[C@@H](Cc1ccccc1)C(N)=O (HELM PEPTIDE1{[O=C(COc1ccccc1)[*:2]].H.[CC(C)C[C@H](N[*:1])[C@@H](O)CC(=O)[*:2]].L.F.[am]}$$$$V2.0) | – | 4100 nM | – | – | – | –
CC(C)CC(=O)N[C@@H](Cc1c[nH]cn1)C(=O)N1CCC[C@H]1C(=O)N[C@@H](Cc1ccccc1)C(=O)N[C@@H](Cc1c[nH]cn1)C(=O)N[C@@H](CC1CCCCC1)C(O)CC(=O)N[C@@H](CC(C)C)C(=O)N[C@@H](Cc1ccccc1)C(N)=O (some centres not stated) (HELM PEPTIDE1{[CC(C)CC(=O)[*:2]].H.P.F.H.[O=C(CC(O)[C@H](CC1CCCCC1)N[*:1])[*:2]].L.F.[am]}$$$$V2.0) | – | – | – | 2.1 nM | 28 nM | 230 nM

Second part, led by results:

IC50 (Renin [1]) | Ki (Renin [2]) | IC50 (Renin (Canis familiaris)) | SMILES | Ki (Mus musculus) | Ki (Pepsin A) | Ki (Rhizopuspepsin)
1000 nM | 14 nM | > 1000 nM | CC(C)C[C@H](NC(=O)C[C@H](O)[C@H](CC1CCCCC1)NC(=O)[C@H](Cc1c[nH]cn1)NC(=O)COc1ccccc1)C(=O)N[C@@H](Cc1ccccc1)C(N)=O | – | – | –
0.76 nM | 0.52 nM | 9.5 nM | CCOC(=O)N[C@@H](Cc1ccccc1)C(=O)N[C@@H](Cc1c[nH]cn1)C(=O)N[C@@H](CC1CCCCC1)[C@@H](O)CC(=O)N[C@@H](CC(C)C)C(=O)N[C@@H](Cc1ccccc1)C(N)=O (HELM PEPTIDE1{[CCOC(=O)[*:2]].F.H.[O=C(C[C@H](O)[C@H](CC1CCCCC1)N[*:1])[*:2]].L.F.[am]}$$$$V2.0) | – | – | –
5.1 nM | 1.1 nM | 20 nM | CC(C)C[C@H](NC(=O)C[C@H](O)[C@H](CC1CCCCC1)NC(=O)[C@H](Cc1c[nH]cn1)NC(=O)[C@H](Cc1ccccc1)NC(=O)OC(C)C)C(=O)N[C@@H](Cc1ccccc1)C(N)=O (HELM PEPTIDE1{[CC(C)OC(=O)[*:2]].F.H.[O=C(C[C@H](O)[C@H](CC1CCCCC1)N[*:1])[*:2]].L.F.[am]}$$$$V2.0) | – | – | –
2.2 nM | 0.88 nM | 13 nM | CC(C)C[C@H](NC(=O)C[C@H](O)[C@H](CC1CCCCC1)NC(=O)[C@H](Cc1c[nH]cn1)NC(=O)[C@H](Cc1ccccc1)NC(=O)OC(C)(C)C)C(=O)N[C@@H](Cc1ccccc1)C(N)=O (HELM PEPTIDE1{[CC(C)(C)OC(=O)[*:2]].F.H.[O=C(C[C@H](O)[C@H](CC1CCCCC1)N[*:1])[*:2]].L.F.[am]}$$$$V2.0) | – | – | –
